CAL PDZ FP-1 – CAL PDZ peptide-binding inhibitors, primary screen, biochemical, fluorescence polarization, Cer-tagged CAL PDZ, HTS; purified CAL PDZ, TMR-peptide fluorescence polarization, 1 h; Golgi-associated PDZ and coiled-coil motif-containing protein (Homo sapiens), Q9HD26; inhibition, % at 20 µM; 330,000 compounds, 0.02% hits;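 active = highest replicate inhibition of at least 40%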;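 also: plate controls were DMSO neutral control wells for no effect and unlabeled competitor peptide control wells for full effect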
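material = purified tagged CAL PDZ domain construct (CerCALP) | compound dosing = 20 µM, one dose | times = 1 h at RT | measured by = fluorescence polarization from S- and P-plane intensities, G-factor corrected | read-out = inhibition from polarization loss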
CAL PDZ FP-2 – untagged CAL PDZ binding inhibitors, primary screen, biochemical, fluorescence polarization, HTS | purified CAL PDZ, TMR-peptide fluorescence polarization, 1 h | inhibition, % at 24.9 µM | 300,000 compounds, 0.92% hits | AID 602252, 2012;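 active = mean inhibition of at least 30% with at least half of replicates also reaching 30%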;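 also: 0% = DMSO neutral control and 100% = excess unlabeled competitor peptide PRC23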
ARNT TACC3 PPI – disruptors of ARNT/TACC3 protein interaction, primary screen, biochemical, AlphaScreen, single concentration; Transforming acidic coiled-coil-containing protein 3 (Homo sapiens), Q9Y6A5; AlphaScreen His-ARNT PAS-B/GST-TACC3 binding, luminescence; TACC3 fragment carries E629A point mutation; inhibition, % at 9.99 µM; 390,000 compounds, 0.66% hits; AID 623870, 2012;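 active = mean inhibition of replicates at least 50% and at least half of replicates each reaching 50%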;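 also: 0% = complete ARNT plus TACC3 wells and 100% = ARNT alone without TACC3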
Dyrk1A ADPGlo – rat Dyrk1A kinase inhibitors, primary screen, biochemical, single point, plate reader; ADP-Glo luminescence, NFATc1 peptide; inhibition, % at 12.5 µM; 310,000 compounds, 0.43% hits; Dual specificity tyrosine-phosphorylation-regulated kinase 1A (Rattus norvegicus), Q63470; in the data active = inhibition above about 50%;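 also: plate controls were vehicle with enzyme for no effect and no enzyme for full effect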
ARNT Alpha ctr-1 – AlphaScreen signal interference compounds, dose response, artefact control for ARNT-TACC3 interaction inhibitor project, biochemical, luminescence, cherry-pick; 1,200 compounds, 50% hits; His-ARNT PASB-GST AlphaScreen artifact counter-screen; shares compounds with ARNT TACC3 PPI; AC50, µM (top dose mostly 68 µM), inactives show at the highest dose activity change, negative = signal decrease;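 active = every separate test run was called active for a drop in luminescence, with AC50 within twice the top valid dose, actives reach about 71 µM in these data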
ARNT Alpha ctr-2 – AlphaScreen signal interference by compounds, dose response, artefact control for ARNT/TACC3 disruptor project, biochemical, dual-tagged ARNT, dry powder. shares compounds with ARNT TACC3 PPI. Dual-tagged His-ARNT PASB-GST AlphaScreen artifact counter-screen. AC50, µM. 45 compounds, 70% hits;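 active = luminescence drop, with half-maximal potency fitted within twice the sample's top valid dose, cut at about 70 µM in these data; inactive = the rest, including signal moving the wrong way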
Numbers without * were called inactive; . = no result shown; + = active, no number; [ ] = another dose, or the depositor's remark. Shown are actives, neighbours in structure and some others; about 1.4% of the full set was active somewhere.

SMILES | CAL PDZ FP-1 | CAL PDZ FP-2 | ARNT TACC3 PPI | Dyrk1A ADPGlo | ARNT Alpha ctr-1 | others
Oc1ccc(Cl)cc1CNc1cccc2cccnc12 | 1 | . | 65* | 8 | -31%
CCOC(=O)N1CCN(C(=O)CSc2ccc3nnc(-c4ccccn4)n3n2)CC1 | 1 | -4 | 42* | -7 | 2%
CC(C)C#Cc1ccc2c(c1)O[C@@H](CN(C)C(=O)CN(C)C)[C@@H](C)CN([C@@H](C)CO)S2(=O)=O | . | . | 99* | . | -13%[38 µM]
Fc1cccc(CSc2ccc(-c3ccc4c(c3)OCO4)nn2)c1 | -2 | -2 | -5 | -1 | .
CC=Cc1ccc2n(c1=O)C[C@@H]1[C@@H](CO)[C@H](C(=O)NCCC)N(CC3CC3)[C@H]21 (mixture of isomers) | . | . | -1 | . | .
O=C(Nc1ccc(Br)cn1)c1ccc2ccccc2c1 | -1 | 4 | -5 | 7 | .
C[C@@H]1CCCCO[C@@H](CN(C)C(=O)Nc2ccc3c(c2)OCO3)[C@@H](C)CN([C@@H](C)CO)C(=O)c2cc(N(C)C)ccc2O1 | . | . | 54* | . | -23%[42 µM]
C[C@@H]1CN([C@H](C)CO)C(=O)c2cc(NC(=O)c3ccncc3)ccc2O[C@@H](C)CCCCO[C@H]1CN(C)S(=O)(=O)c1cccs1 | . | . | -3 | . | .
CCC(C(=O)Nc1ncn[nH]1)(C(F)(F)F)C(F)(F)F | 1 | -1 | 11* | -7 | -5%
Cc1[nH]n(-c2ccccc2)c(=O)c1/C=N/NC(=O)COc1ccccc1[N+](=O)[O-] | -1 | -1 | 59* | 7 | -26%
CC(=O)N[C@H]1CC[C@@H](CC(=O)NCc2ccc(Cl)cc2)O[C@H]1CO | . | . | -13 | . | .
Cc1cc(Cl)ccc1OCC(=O)NC1CCCC1 | -1 | -2 | -4 | -3 | .
C[C@@H]1CN([C@H](C)CO)C(=O)c2cc(NC(=O)Nc3ccc(C(F)(F)F)cc3)ccc2O[C@@H](C)CCCCO[C@H]1CN(C)Cc1ccc2c(c1)OCO2 | . | . | 68* | . | 53µM*
O=C(COC(=O)c1ccc([N+](=O)[O-])o1)Nc1ccc(F)cc1 | 1 | -2 | + | -2 | -5%
Cc1cc(=O)oc(C)c1C(=O)NCCNC(=O)c1c(C)cc(=O)oc1C | 0 | -1 | -4 | 3 | .
O=C(NN=Cc1cc(Cl)ccc1[N+](=O)[O-])c1cccc2ccccc12 | 0 | -2 | -2 | -1 | .
CCOc1ccc(-c2cnc(N)n2C)cc1 | -3 | -3 | 54* | -8 | -17%
Cc1c(CCC(=O)O)c(=O)oc2c(C)c3occ(-c4ccc(Br)cc4)c3cc12 | -8 | -15 | 56* | -6 | 52µM*
C[C@H](CO)N1C[C@H](C)[C@H](CN(C)Cc2ccncc2)Oc2cc(-c3ccccc3)ccc2S1(=O)=O | . | . | -1 | . | .
CCOC(=O)C1CCCN(C(=O)c2ccc3oc(CCc4ccccc4)nc3c2)C1 (configuration not stated) | -2 | -2 | -4 | -6 | .
O=S(=O)(NC1CCN(Cc2ccc(OCCO)cc2)CC1)c1cccc2cccnc12 | . | . | 113* | . | 25µM*
NC(N)=N/N=C/c1cc([N+](=O)[O-])ccc1O | 0 | -2 | 7 | 4 | .
Cc1ccc(NC(=O)CCNS(=O)(=O)c2ccccc2)cc1S(=O)(=O)N1CCOCC1 | -1 | -2 | 20 | 8 | .
N[C@H]1CC[C@H](CCn2cc(-c3ccccn3)nn2)O[C@@H]1CO | . | . | 77* | . | 5.3µM*
c1ccc(-c2nc3cc4ccccc4cc3[nH]2)nc1 | -3 | -6 | 15* | 8 | -36%
SMILES | CAL PDZ FP-1 | CAL PDZ FP-2 | ARNT TACC3 PPI | Dyrk1A ADPGlo | ARNT Alpha ctr-1 | others
CC(C)c1cn(CC[C@@H]2CC[C@@H](NC(=O)Nc3cc(Cl)cc(Cl)c3)[C@H](CO)O2)nn1 | . | . | -11 | . | .
CC(=O)NC(c1cccs1)c1cc([N+](=O)[O-])c2cccnc2c1O (configuration not stated) | -2 | -6 | 60* | 1 | 6.9µM*
CC(Oc1ccc(F)cc1)C(=O)Nc1nc(-c2ccccn2)cs1 (configuration not stated) | -2 | 6 | 63* | 9 | 66µM*
CCOc1ccc(N(Cc2ccc(OC)cc2)C(=O)c2ccco2)cc1 | -1 | -1 | 2 | 1 | .
O=C(C[C@@H]1CC[C@H]2[C@@H](COC[C@H](O)CN2Cc2nccs2)O1)NCc1ccccc1F | . | . | -9 | . | .
COC(=O)C[C@H]1CC[C@H]2[C@@H](COc3ccc(NC(=O)c4cc(F)cc(F)c4)cc3C(=O)N2C)O1 | . | . | -5 | . | .
O=C(C[C@H]1C=C[C@@H](NC(=O)C2CC2)[C@@H](CO)O1)Nc1nccs1 | . | . | 34* | . | -3%[38 µM]
Cc1ccnc2nc(C(=O)Nc3nc(-c4ccccn4)cs3)nn12 | -1 | -6 | 66* | 0 | 14µM*
O=C(N/N=C/c1c(Cl)nc2ccccn2c1=O)c1cccnc1 | -3 | -4 | 57* | 14 | -10%
Cc1ccc(N2C(=O)c3ccccc3[C@](C)(C(=O)O)[C@@H]2c2ccc(CO)cc2)nc1 | . | . | -3 | . | .
COC(=O)c1ccccc1NC(=S)N1CCC(N2CCCCC2)CC1 | -1 | . | 13 | 7 | .
CCC(=O)c1ccc(OCC(=O)OCC(=O)NCC2CCCO2)cc1 (configuration not stated) | 1 | 2 | . | . | .
COc1cc2c(cc1OC)CN(C(=S)Nc1ccccc1)CC2 | 0 | -2 | 21 | -3 | .
C[C@@H]1CCCCO[C@@H](CN(C)C)[C@H](C)CN([C@H](C)CO)C(=O)c2cc(NS(=O)(=O)c3ccc(F)cc3)ccc2O1 | . | . | 7 | . | .
Cc1ccc(C(=O)Nc2nc(-c3ccccn3)cs2)cc1S(=O)(=O)N1CCOCC1 | -4 | -4 | 66* | . | 24µM* | ARNT Alpha ctr-2=10*
O=C(Nc1ccccc1C(F)(F)F)c1ncn[nH]1 | -3 | -1 | 59* | -5 | -28%

Assay outcomes from PubChem BioAssay.
